pKi: −log10 of the molar value.
Assays:
[1] = biological target: T1, Neuronal acetylcholine receptor; alpha2/beta2 (Rattus norvegicus, UniProt P12389+P12390); assay: Displacement of [3H]epibatidine from rat alpha2beta2 nACHR expressed in human HEK293 cells at 10 uM; assay type: cell-based
[2] = biological target: T2, Neuronal acetylcholine receptor; alpha2/beta4 (Rattus norvegicus, UniProt P12389+P12392); assay: Displacement of [3H]epibatidine from rat alpha-2-beta-4 nACHR expressed in human HEK293 cells at 10 uM; assay type: cell-based
T2 sequence (P12389 whole entry): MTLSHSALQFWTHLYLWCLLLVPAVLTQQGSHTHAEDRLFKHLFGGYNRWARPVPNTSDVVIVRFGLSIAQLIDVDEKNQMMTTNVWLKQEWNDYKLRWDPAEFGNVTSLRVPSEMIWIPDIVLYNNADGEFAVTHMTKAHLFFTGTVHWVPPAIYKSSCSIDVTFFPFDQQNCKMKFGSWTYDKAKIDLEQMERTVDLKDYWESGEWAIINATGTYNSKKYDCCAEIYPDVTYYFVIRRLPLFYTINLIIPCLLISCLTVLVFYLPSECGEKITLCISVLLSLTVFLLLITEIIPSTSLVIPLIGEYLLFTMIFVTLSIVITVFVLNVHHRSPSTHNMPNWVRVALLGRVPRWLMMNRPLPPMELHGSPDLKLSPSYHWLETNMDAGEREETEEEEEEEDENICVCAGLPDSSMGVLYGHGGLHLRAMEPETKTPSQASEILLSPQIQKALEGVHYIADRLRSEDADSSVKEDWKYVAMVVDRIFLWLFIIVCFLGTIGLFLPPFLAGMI
T2 sequence (P12392 whole entry): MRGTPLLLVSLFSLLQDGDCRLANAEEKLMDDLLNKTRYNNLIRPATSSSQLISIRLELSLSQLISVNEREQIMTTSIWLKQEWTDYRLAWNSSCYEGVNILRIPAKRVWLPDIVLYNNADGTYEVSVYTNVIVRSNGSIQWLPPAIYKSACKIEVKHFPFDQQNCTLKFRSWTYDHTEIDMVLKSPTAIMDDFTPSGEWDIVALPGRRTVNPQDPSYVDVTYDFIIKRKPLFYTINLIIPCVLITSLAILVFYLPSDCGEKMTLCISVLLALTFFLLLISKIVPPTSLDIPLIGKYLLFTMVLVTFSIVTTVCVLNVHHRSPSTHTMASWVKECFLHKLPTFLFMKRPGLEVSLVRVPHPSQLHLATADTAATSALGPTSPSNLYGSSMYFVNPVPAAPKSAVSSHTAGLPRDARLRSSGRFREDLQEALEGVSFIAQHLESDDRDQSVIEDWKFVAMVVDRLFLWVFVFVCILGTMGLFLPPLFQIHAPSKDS

[3] = biological target: Neuronal acetylcholine receptor; alpha3/beta2 (Rattus norvegicus, UniProt P04757+P12390); assay: Displacement of [3H]epibatidine from rat alpha-3-beta-2 nACHR expressed in human HEK293 cells at 10 uM; assay type: cell-based
Sequence of Neuronal acetylcholine receptor; alpha3/beta2 (P04757 whole entry): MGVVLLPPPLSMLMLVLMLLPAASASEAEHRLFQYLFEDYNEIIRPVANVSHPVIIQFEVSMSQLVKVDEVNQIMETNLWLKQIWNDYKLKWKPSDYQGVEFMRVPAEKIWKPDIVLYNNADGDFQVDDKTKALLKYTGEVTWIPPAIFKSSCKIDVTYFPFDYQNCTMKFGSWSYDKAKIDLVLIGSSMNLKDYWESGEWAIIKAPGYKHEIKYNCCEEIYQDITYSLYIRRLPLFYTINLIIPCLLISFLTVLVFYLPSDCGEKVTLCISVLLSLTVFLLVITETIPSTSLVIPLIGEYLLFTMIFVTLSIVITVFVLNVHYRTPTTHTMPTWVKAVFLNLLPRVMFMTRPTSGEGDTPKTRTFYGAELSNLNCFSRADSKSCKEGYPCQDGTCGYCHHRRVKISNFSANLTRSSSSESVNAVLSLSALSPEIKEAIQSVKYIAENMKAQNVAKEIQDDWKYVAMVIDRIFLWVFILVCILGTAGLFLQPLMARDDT
Sequence of Neuronal acetylcholine receptor; alpha3/beta2 (P12390 whole entry): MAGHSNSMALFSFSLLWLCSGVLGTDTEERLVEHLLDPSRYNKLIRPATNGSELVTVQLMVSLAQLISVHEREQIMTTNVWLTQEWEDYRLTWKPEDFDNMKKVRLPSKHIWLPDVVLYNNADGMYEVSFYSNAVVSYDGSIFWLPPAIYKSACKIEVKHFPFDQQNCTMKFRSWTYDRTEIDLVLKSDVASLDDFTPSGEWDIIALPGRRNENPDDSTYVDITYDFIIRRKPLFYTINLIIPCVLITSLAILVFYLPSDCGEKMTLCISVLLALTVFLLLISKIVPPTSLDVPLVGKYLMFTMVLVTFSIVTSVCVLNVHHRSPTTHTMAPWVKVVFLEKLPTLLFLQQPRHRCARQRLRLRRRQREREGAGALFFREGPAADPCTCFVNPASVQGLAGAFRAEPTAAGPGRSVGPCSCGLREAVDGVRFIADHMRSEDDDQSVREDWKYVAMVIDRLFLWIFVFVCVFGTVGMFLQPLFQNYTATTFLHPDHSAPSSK

[4] = biological target: T3, Neuronal acetylcholine receptor; alpha3/beta4 (Rattus norvegicus, UniProt P04757+P12392); assay: Displacement of [3H]epibatidine from rat alpha-3-beta-4 nACHR expressed in human HEK293 cells at 10 uM; assay type: cell-based
T3 sequence (P04757 whole entry): as the sequence (P04757 whole entry) above
T3 sequence (P12392 whole entry): as the sequence (P12392 whole entry) above

[5] = biological target: T4, Neuronal acetylcholine receptor; alpha4/beta2 (Rattus norvegicus, UniProt P09483+P12390); assay: Displacement of [3H]epibatidine from rat alpha-4-beta-2 nACHR expressed in human HEK293 cells at 10 uM; assay type: cell-based
T4 sequence (P09483 whole entry): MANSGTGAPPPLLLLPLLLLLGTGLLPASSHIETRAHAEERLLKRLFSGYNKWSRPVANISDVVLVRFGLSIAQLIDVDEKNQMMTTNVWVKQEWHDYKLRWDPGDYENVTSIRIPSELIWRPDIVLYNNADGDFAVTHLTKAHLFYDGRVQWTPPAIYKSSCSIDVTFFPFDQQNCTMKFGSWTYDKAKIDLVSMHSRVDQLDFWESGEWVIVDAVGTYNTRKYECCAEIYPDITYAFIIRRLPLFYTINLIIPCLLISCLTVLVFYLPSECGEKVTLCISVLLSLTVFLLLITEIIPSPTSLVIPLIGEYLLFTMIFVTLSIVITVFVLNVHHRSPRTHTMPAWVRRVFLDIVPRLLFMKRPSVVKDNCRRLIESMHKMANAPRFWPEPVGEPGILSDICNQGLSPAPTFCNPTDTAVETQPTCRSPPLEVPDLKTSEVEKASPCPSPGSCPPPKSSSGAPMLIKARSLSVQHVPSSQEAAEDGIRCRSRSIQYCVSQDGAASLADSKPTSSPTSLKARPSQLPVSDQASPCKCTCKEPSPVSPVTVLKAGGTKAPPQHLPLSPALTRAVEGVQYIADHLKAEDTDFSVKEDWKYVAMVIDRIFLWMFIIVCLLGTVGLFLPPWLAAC
T4 sequence (P12390 whole entry): as the sequence (P12390 whole entry) above

[6] = biological target: T5, Neuronal acetylcholine receptor; alpha4/beta4 (Rattus norvegicus, UniProt P09483+P12392); assay: Displacement of [3H]epibatidine from rat alpha-4-beta-4 nACHR expressed in human HEK293 cells at 10 uM; assay type: cell-based
T5 sequence (P09483 whole entry): as the sequence (P09483 whole entry) above
T5 sequence (P12392 whole entry): as the sequence (P12392 whole entry) above

[7] = Displacement of [3H]epibatidine from rat […] nACHR expressed in human HEK293 cells at 10 uM; assay type: cell-based
[8] = Selectivity for rat alpha-4-beta-2 nACHR over alpha3beta4 nACHR expressed in human HEK293 cells; assay type: cell-based
In short: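 Ki ratio (α3β4/α4β2), taken from competition binding Ki values measured on membrane homogenates of stably transfected cells expressing the respective nAChR subtypes.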

[9] = biological target: Neuronal acetylcholine receptor; alpha3/beta4 (Rattus norvegicus) (UniProt P04757+P12392); assay: Efficacy at rat alpha3beta4 nACHR expressed in human HEK293 cells by rubidium efflux assay relative to nicotine; assay type: functional, cell-based
In short: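 Agonist-stimulated 86Rb+ efflux in KXα3β4R2 cells stably expressing rat α3β4 nAChRs. Mean ± standard error of three independent experiments, each in quadruplicate.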

[10] = biological target: T6, Neuronal acetylcholine receptor; alpha4/beta2 (Rattus norvegicus) (UniProt P09483+P12390); assay: Efficacy at rat alpha4beta2 nACHR by rubidium efflux assay; assay type: functional
[11] = biological target: T3, Neuronal acetylcholine receptor; alpha3/beta4; assay: Displacement of [3H]epibatidine from rat alpha3beta4 nACHR expressed in human HEK293 cells; assay type: cell-based
In short: (§1)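 Competition binding in membrane homogenates of stably transfected cells expressing each nAChR subtype, with Ki values derived from displacement.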

[12] = biological target: T5, Neuronal acetylcholine receptor; alpha4/beta4; assay: Displacement of [3H]epibatidine from rat alpha-4-beta-4 nACHR expressed in human HEK293 cells; assay type: cell-based; in short: as §1
[13] = biological target: T4, Neuronal acetylcholine receptor; alpha4/beta2; assay: Displacement of [3H]epibatidine from rat forebrain alpha4beta2 nACHR
In short: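 Competition binding was run on rat forebrain membrane homogenates.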

[14] = biological target: T1, Neuronal acetylcholine receptor; alpha2/beta2; assay: Displacement of [3H]epibatidine from rat alpha-2-beta-2 nACHR expressed in human HEK293 cells; assay type: cell-based; in short: as §1
[15] = biological target: T2, Neuronal acetylcholine receptor; alpha2/beta4; assay: Displacement of [3H]epibatidine from rat alpha-2-beta-4 nACHR expressed in human HEK293 cells; assay type: cell-based; in short: as §1
[16] = biological target: T6, Neuronal acetylcholine receptor; alpha4/beta2 (Rattus norvegicus); assay: Inhibition of nicotine-stimulated response at rat alpha-4-beta-2 nACHR at 100 uM; assay type: functional

T1 sequence (P12389 whole entry): as the sequence (P12389 whole entry) above
T1 sequence (P12390 whole entry): as the sequence (P12390 whole entry) above

SMILES | pKi [2] | pKi [3] | pKi [4] | pKi [5] | pKi [6] | pKi [7] | Ratio [8] | other results
CN1CCCC(Cn2ccccc2=O)C1 (centres undefined) | 3.74 | 5.22 | 3.80 | 6.01 | 5.59 | 4.12 | – | pKi [1]: 4.72
O=c1ccccn1CC1CCN(Cc2ccccc2)CC1 | 3.36 | 5.14 | 3.21 | 5.89 | 5.35 | 3.33 | – | pKi [1]: 4.59
CCCCc1ccc(-c2ccc3n(c2=O)CC2CNCC3C2)cc1 (single isomer, unassigned) | – | – | – | – | – | – | 17 | –
CN1CCC[C@H]1c1cccnc1 | – | – | – | – | – | – | – | Emax [9]: 100%; Emax [10]: 100%
O=c1cccc2n1C[C@@H]1CNC[C@H]2C1 [CYTISINICLINE] | – | – | – | – | – | – | 144 | pKi [11]: 6.66; pKi [12]: 8.68; pKi [13]: 8.72; pKi [14]: 8.97; pKi [15]: 8.27
C=Cc1ccc2n(c1=O)CC1CNCC2C1 (single isomer, unassigned) | – | – | – | – | – | – | – | Emax [10]: 22%
Cc1cc2n(c(=O)c1)CC1CNCC2C1 (racemic) | – | – | – | – | – | – | 3530 | pKi [13]: 7.70; inhibition [16]: > 50%
O=c1cc(CO)cc2n1CC1CNCC2C1 (racemic) | – | – | – | – | – | – | 909 | pKi [13]: 7.42; inhibition [16]: > 50%
Cc1ccc(-c2ccc3n(c2=O)CC2CNCC3C2)s1 (single isomer, unassigned) | – | – | – | – | – | – | 59 | –
CCC(=O)[C@H]1C2CNCC(C2)c2cccc(=O)n21 (single isomer, unassigned) | – | – | – | – | – | – | 18 | –
COC(=O)[C@H]1C2CNCC(C2)c2cccc(=O)n21 (single isomer, unassigned) | – | – | – | – | – | – | 13 | –
O=c1ccccn1CC1CCCN(Cc2ccccc2)C1 (centres undefined) | 4.04 | 5.37 | 4.08 | 6.27 | 5.85 | 4.27 | – | pKi [1]: 4.00
O=c1ccccn1CC1CCCNC1 (centres undefined) | 3.80 | 4.73 | 3.27 | 5.75 | 5.26 | 3.60 | – | pKi [1]: 5.33
O=c1ccccn1CC1CCNCC1 | 4.10 | 4.92 | 3.12 | 5.80 | 5.27 | 4.06 | – | –
O=c1c(-c2ccc(F)cc2)ccc2n1CC1CNCC2C1 (single isomer, unassigned) | – | – | – | – | – | – | 157 | –
